Consider two compounds from ChEMBL document CHEMBL4376859, “Prodrugs for nitroreductase-based cancer therapy-3: Antitumor activity of the novel dinitroaniline prodrugs/Ssap-NtrB enzyme suicide gene system: Synthesis, in vitro and in silico evaluation in prostate cancer” (Eur J Med Chem, 2020).

For data set [1], the target named is T1, Putative nitroreductase (Staphylococcus saprophyticus subsp. saprophyticus (strain ATCC 15305 / DSM20229 / NCIMB 8711 / NCTC 7292 / S-41), UniProt Q4A0P1).
T1 sequence (Q4A0P1 whole entry): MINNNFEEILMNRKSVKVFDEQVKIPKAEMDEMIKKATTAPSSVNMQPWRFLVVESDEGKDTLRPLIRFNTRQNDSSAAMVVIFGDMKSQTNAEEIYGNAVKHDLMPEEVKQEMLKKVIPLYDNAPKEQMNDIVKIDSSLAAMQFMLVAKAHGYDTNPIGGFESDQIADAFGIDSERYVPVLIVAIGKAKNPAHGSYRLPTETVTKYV
Put plainly: Binding affinity to Staphylococcus saprophyticus nitroreductase NtrB.

Data set [2] concerns the target T1, Putative nitroreductase. Put plainly: Substrate activity at Staphylococcus saprophyticus nitroreductase NtrB assessed as Km using NADPH as cofactor in Tris-Cl buffer at pH 7.5 incubated for 30 mins by HPLC analysis. The data set is classed as ADME. The settings on record: pH 7.5, 0.5 h.
Data set [3] deals with PC-3. The experiment in a line: Cytotoxicity against human PC3 cells […] Staphylococcus saprophyticus nitroreductase NtrB assessed as reduction in cell viability in presence of NADH as cofactor after 48 hrs by SRB assay. The data set is classed as functional, cell-based. The settings on record: PC-3, 48 h. Summed up:
(§1)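 Compounds were reduced outside the cells by purified His-tag (Ni column) Ssap-NtrB. The reaction mix held 600 µM NADH and compound (150, 39, 9 µM, or 180, 18, 1.8 nM) and was applied to PC-3 cells. Controls were compound alone in 25 mM Tris/HCl pH 7.5, and enzyme alone at 31 µg/mL. After 48 h, SRB absorbance was read at 492 nm and converted to % viability.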
(The SRB assay estimates cell density from bound dye.)

The target of data set [4] is T2, Oxygen-insensitive NAD(P)H nitroreductase (Escherichia coli K-12, UniProt P38489).
T2 sequence (P38489 whole entry): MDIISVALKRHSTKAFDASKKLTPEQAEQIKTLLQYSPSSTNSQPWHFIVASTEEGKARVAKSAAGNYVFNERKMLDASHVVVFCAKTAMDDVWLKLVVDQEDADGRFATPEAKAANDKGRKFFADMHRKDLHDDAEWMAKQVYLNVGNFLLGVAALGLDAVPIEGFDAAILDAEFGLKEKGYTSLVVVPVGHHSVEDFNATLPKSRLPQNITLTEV
Put plainly: Substrate activity at Escherichia coli nitroreductase nfsB assessed as Km using NADH as cofactor in Tris-Cl buffer at pH 7.5 by spectrophotometric method based Michaelis-Menten plot analysis. The data set is classed as ADME.

For data set [5], the target named is T3, Nitroreductase (Bacillus amyloliquefaciens, UniProt Q8VSR5).
T3 sequence (Q8VSR5 whole entry): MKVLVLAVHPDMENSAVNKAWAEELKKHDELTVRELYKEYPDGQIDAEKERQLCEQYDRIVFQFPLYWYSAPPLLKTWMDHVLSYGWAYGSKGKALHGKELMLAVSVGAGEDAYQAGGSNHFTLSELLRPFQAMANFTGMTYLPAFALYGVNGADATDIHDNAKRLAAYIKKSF
Put plainly: Substrate activity at Bacillus amyloliquefaciens nitroreductase ywrO assessed as ratio of Kcat/Km using NADPH as cofactor in sodium phosphate buffer at pH 7.5 by HPLC analysis relative to CB1954/NfsB. The data set is classed as ADME.

In data set [6] the target is T2, Oxygen-insensitive NAD(P)H nitroreductase. The experiment in a line: Substrate activity at Escherichia coli nitroreductase nfsB assessed as ratio of Kcat/Km using NADH as cofactor in Tris-Cl buffer at pH 7.5 by spectrophotometric method based Michaelis-Menten plot analysis. The data set is classed as ADME.
The nature of data set [7]: Substrate activity at Escherichia coli nitroreductase nfsA assessed as ratio of Kcat/Km using NADPH as cofactor in Tris-Cl buffer at pH 7.5 by spectrophotometric method based Michaelis-Menten plot analysis relative to CB1954/NfsB.
In data set [8] the target is T2, Oxygen-insensitive NAD(P)H nitroreductase. The experiment in a line: Substrate activity at Escherichia coli nitroreductase nfsB assessed as Kcat using NADH as cofactor in Tris-Cl buffer at pH 7.5 by spectrophotometric method. The data set is classed as ADME.
Data set [9] in a line: Substrate activity at Escherichia coli nitroreductase nfsA assessed as ratio of Kcat/Km using NADPH as cofactor in Tris-Cl buffer at pH 7.5 by spectrophotometry based Michaelis-Menten plot analysis. The data set is classed as ADME.
The subject of data set [10] is Hep 3B2. Put plainly: Cytotoxicity against human Hep3B cells assessed as cell viability at 9 to 150 uM after 48 hrs by MTT assay relative to control. The data set is classed as functional. Summed up: (§2)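 Hep3B hepatoma, PC-3 prostate cancer and HUVEC (healthy control) cells were exposed to nitro compounds at 150, 75, 38, 19 and 9 µM for 24 h and 48 h. Viability was read by MTT assay, and IC50 values were derived from the growth inhibition curves.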
(Tetrazolium assays rely on reduction of a dye to a coloured formazan, in cell work by metabolically active cells.)

Data set [11] deals with PC-3. The experiment in a line: Cytotoxicity against human PC3 cells assessed as cell viability at 9 to 150 uM after 24 hrs by MTT assay relative to control. The data set is classed as functional. Summed up:
as §2

Data set [12] deals with T1, Putative nitroreductase. Put plainly: Substrate activity at Staphylococcus saprophyticus nitroreductase NtrB assessed as ratio of Kcat/Km using NADPH as cofactor in Tris-Cl buffer at pH 7.5 incubated for 30 mins by HPLC analysis. The data set is classed as ADME. The settings on record: pH 7.5, 0.5 h.
Data set [13] has as its target T2, Oxygen-insensitive NAD(P)H nitroreductase. Put plainly: Substrate activity at Escherichia coli nitroreductase nfsB assessed as ratio of Kcat/Km using NADH as cofactor in Tris-Cl buffer at pH 7.5 by spectrophotometric method based Michaelis-Menten plot analysis relative to CB1954/NfsB. The data set is classed as ADME.
Data set [14] has as its system PC-3. Put plainly: Cytotoxicity against human PC3 cells assessed as cell viability at 9 to 150 uM after 48 hrs by MTT assay relative to control. The data set is classed as functional. The method, boiled down: as §2
Data set [15] concerns the target T1, Putative nitroreductase. The experiment in a line: Substrate activity at Staphylococcus saprophyticus nitroreductase NtrB assessed as Kcat using NADPH as cofactor in Tris-Cl buffer at pH 7.5 incubated for 30 mins by HPLC analysis. The note with it: pH 7.5, 0.5 h. The data set is classed as ADME.
For data set [16], the system named is PC-3. Put plainly: Cytotoxicity against human PC3 cells assessed as reduction in cell viability after 48 hrs by SRB assay. The data set is classed as functional, cell-based. Summed up:
as §1

Data set [17] is described as follows: Cytotoxicity against human HUVEC cells assessed as cell viability at 9 to 150 uM after 24 hrs by MTT assay relative to control. The note with it: read-out: Activity. The data set is classed as cell-based. The method, boiled down: as §2
A short description of data set [18]: Cytotoxicity against human HUVEC cells assessed as cell viability at 9 to 150 uM after 48 hrs by MTT assay relative to control. The data set is classed as cell-based. The settings on record: read-out: Activity. Summed up: as §2
Data set [19] concerns nitroreductase nfsA. The experiment in a line: Substrate activity at Escherichia coli nitroreductase nfsA assessed as Km using NADPH as cofactor in Tris-Cl buffer at pH 7.5 by spectrophotometry based Michaelis-Menten plot analysis. The data set is classed as ADME. The note with it: Escherichia coli nitroreductase nfsA enzyme.
Data set [20] has as its target T1, Putative nitroreductase. The experiment in a line: Substrate activity at Staphylococcus saprophyticus nitroreductase NtrB assessed as ratio of Kcat/Km using NADPH as cofactor in Tris-Cl buffer at pH 7.5 incubated for 30 mins by HPLC analysis relative to CB1954/NfsB. The data set is classed as ADME. The note with it: pH 7.5, 0.5 h.
Data set [21] is described as follows: Substrate activity at Escherichia coli nitroreductase nfsA assessed as Kcat using NADPH as cofactor in Tris-Cl buffer at pH 7.5 by spectrophotometric method. The data set is classed as ADME.
Data set [22] deals with Hep 3B2. The experiment in a line: Cytotoxicity against human Hep3B cells assessed as cell viability at 9 to 150 uM after 24 hrs by MTT assay relative to control. The data set is classed as functional. The method, boiled down:
as §2

The target in data set [23] is T2, Oxygen-insensitive NAD(P)H nitroreductase. Put plainly: Substrate activity at Escherichia coli nitroreductase nfsB assessed as ratio of Kcat/Km upto 1 mM using NADH as cofactor in sodium phosphate buffer at pH 7.5 incubated for 5 mins by RP-HPLC. The note with it: pH 7.5, 5 min. The data set is classed as ADME.
For data set [24] the target is unchanged. Put plainly: Substrate activity at Escherichia coli nitroreductase nfsB assessed as ratio of Kcat/Km upto 1 mM using NADH as cofactor in sodium phosphate buffer at pH 7.5 incubated for 5 mins by RP-HPLC relative to CB1954/NfsB. The data set is classed as ADME. The note with it: pH 7.5, 5 min.
Data set [25] shares this target. Put plainly: Substrate activity at Escherichia coli nitroreductase nfsB assessed as Kcat upto 1 mM using NADH as cofactor in sodium phosphate buffer at pH 7.5 incubated for 5 mins by RP-HPLC. The note with it: pH 7.5, 5 min. The data set is classed as ADME.

The source made the active and inactive calls. No cut-off for these calls is given here.

One may read the Ki as the equilibrium dissociation constant of an inhibitor or competing ligand from its target. Broadly, the Km is the substrate concentration at which the rate is half of its maximum. The term IC50 denotes the concentration needed to halve the response being measured. Turning to `NC(=O)c1cc(N2CC2)c([N+](=O)[O-])cc1[N+](=O)[O-]` [TRETAZICAR], the Ki in data set [1] is 5.96 µM. Further, the figures for the Km in [2], in data set [4] and in data set [19] were 1070 µM, 11000 µM and 220 µM, respectively. For the same compound, the half-maximal inhibitory concentration (IC50) in data set [3] amounted to 0.00179 µM. Besides, the “fold change (FC)” value in data set [5] came to 2.37; in [7], 13.04; in data set [13], 1; in [20], 0.38. For the same compound, the values for the Kcat/Km in data set [6], in [9] and in [12] were 5600 M⁻¹ s⁻¹, 73000 M⁻¹ s⁻¹ and 2120 M⁻¹ s⁻¹, respectively. The Kcat in data set [8] is 62 s⁻¹; in data set [15] it was 2.26 s⁻¹; in [21], 16 s⁻¹. Moreover, the Activity in data set [10], in data set [11], in [14] and in [22] was over 80% throughout. In addition, the outcome in data set [16] was inactive. In data set [17], the viability at 24 h, up to 150 µM is over 80%. The viability at 48 h, up to 150 µM in data set [18] is over 80%.
On to `NC(=O)c1cc(N(CCCl)CCCl)c([N+](=O)[O-])cc1[N+](=O)[O-]`, for which, in data set [1], the Ki was 7.28 µM. Besides, the Kcat/Km in data set [23] was 10560 M⁻¹ s⁻¹; in [12], 9350 M⁻¹ s⁻¹. For the same compound, the “fold change (FC)” value is 1.89 in data set [24] and 1.67 in [20]. The results for the Kcat in data set [25] and in [15] were 26.4 s⁻¹ and 0.8 s⁻¹, respectively.
